An excerpt weighted towards active compounds, which were near 2.8% of everything screened.
GRIN3A LBD mod = binders of NR3A ligand-binding domain, primary screen, biophysical, differential scanning fluorimetry, uHTS; Tm shift relative to glycine control, % at 25 µM; Glutamate receptor ionotropic, NMDA 3A (GRIN3A) ligand-binding domain; NR3A LBD differential scanning fluorimetry, Tm shift; 0% = protein alone, 100% = glycine-bound protein; AID 1259313, 2017; 2.5% of 340,000 active;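 active means melting temperature shift of at least 10% of the positive control shift, at one fixed dose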
Rtt109 Vps75 = inhibitors of C. albicans Rtt109/Vps75 HAT, primary screen, biochemical, ThioGlo CoA-SH fluorescence, plate reader; Histone acetyltransferase RTT109 (Candida albicans (strain SC5314 / ATCC MYA-2876)), …; purified Rtt109/Vps75, 4 h; inhibition, % at 34.9 µM; 0.16% of 330,000 active;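 active means inhibition of at least 50% in every replicate; inconclusive means best replicate reaches 50% inhibition but some replicates fall short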
Target sequence (Q5AAJ8 whole entry, looked up): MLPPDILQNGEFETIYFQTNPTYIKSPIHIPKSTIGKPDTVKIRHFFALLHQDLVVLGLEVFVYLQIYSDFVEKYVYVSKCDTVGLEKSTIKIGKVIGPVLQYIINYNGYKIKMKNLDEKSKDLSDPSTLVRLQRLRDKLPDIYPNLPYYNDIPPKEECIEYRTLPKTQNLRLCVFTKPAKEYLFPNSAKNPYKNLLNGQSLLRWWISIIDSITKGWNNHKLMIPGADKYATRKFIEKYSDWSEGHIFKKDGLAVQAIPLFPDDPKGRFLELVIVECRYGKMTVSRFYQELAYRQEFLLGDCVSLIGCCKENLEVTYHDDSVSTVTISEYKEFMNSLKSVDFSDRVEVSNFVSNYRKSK
GASC-1 inh = inhibitors of GASC-1 histone demethylase, primary screen, biochemical, fluorescence, DELFIA europium; AID 2099, 2009; inhibition, % at 2.35 µM; GST-JMJD2C(1-420) H3K9me3 demethylation; Lysine-specific demethylase 4C (Homo sapiens), Q9H3R0; 0.069% of 330,000 active;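 active means more than half of a compound's replicate wells show inhibition beyond 50%, single wells judged on their own value; inconclusive means some, but no more than half, of replicates pass 50% inhibition; inactive means no replicate passes 50% inhibition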;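 further: signal counts dimethyl H3K9 product captured on neutravidin plate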
T cell modulator = modulators of CD8 T cell-vesicle binding, primary screen, mouse 2C CD8+ T cells, flow cytometry. 2C CD8+ T cell-vesicle binding; hits give low values. response (vesicle binding), % at 7 µM. 0.068% of 330,000 active. AID 2052, 2009;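 active means response, share of CD8 T cells binding vesicles, and their 90th percentile fluorescence all below set limits, cut at about 80% in these data, passing the limit was not always enough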;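 further: values below 100% mean blocked vesicle binding to the CD8+ T cells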
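Material: 2C TCR transgenic mouse naive CD8+ T cells, MACS-purified. Also added: QL9-charged Drosophila Ld/ICAM-1/B7-1 vesicles. Timing: binding 1.5 h at 37 °C. Measured by: high-throughput flow cytometry with anti-B7-1 and anti-CD8 staining. Read-out: percent CD8+ FL2 mean versus row control. Controls: Unloaded micro-vesicles (low), QL9 vesicles with 0.7% DMSO (high).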
Large screens that a line does not name were inactive.

CCSc1cc(N2CCCC2)nc(-c2ccc(F)cc2)n1	none
CCOc1ccc(S(=O)(=O)N2CCOCC2)cc1NC(=O)CSCc1c(C)noc1C	none
CC(=O)c1ccc(NC(=S)NC(C)c2ccc(Cl)cc2Cl)cc1 (stereo unspecified)	GRIN3A LBD mod 22.2
CNc1c(NS(=O)(=O)c2ccc(OC)c(Cl)c2)c(=O)oc2ccccc12	GRIN3A LBD mod 16
Cc1cc(C)nc(Sc2nc(Cl)nc(N(c3ccccc3)c3ccccc3)n2)n1	Rtt109 Vps75 79
COC(=O)c1c(-c2ccc(SC)cc2)sc2ccc(OC)cc12	GRIN3A LBD mod 12.9
CC1CCN(C(=O)Cn2c(=O)n(Cc3ccco3)c(=O)c3sccc32)CC1	none
COc1ccc(NC(=O)Nc2ccc(OCC(=O)N3CCOCC3)cc2)cc1OC	GRIN3A LBD mod 10.7
CCCOc1ccc(CC(=O)NNC(=S)Nc2ccccc2)cc1Br	GRIN3A LBD mod 18.5
O=C(CSCc1cc(=O)n2nc(C3CC3)sc2n1)Nc1ccccc1Cl	none
O=C(c1ccccc1F)N1CCN(c2ccccc2F)CC1	GRIN3A LBD mod 12
C#CCOCCOCCOCCNc1nc(N2CCN(C(=O)CCCCCCCCCCNC(=O)[C@H](CO)n3cc(CCCSC)nn3)CC2)nc(N2CCN(C(=O)CCCCCCCCCCNC(=O)[C@H](CCCCN)n3cc(CCO)nn3)CC2)n1	GRIN3A LBD mod 27.6
O=C(CSCc1ccc(F)cc1)Nc1ccccc1C(=O)N1CCOCC1	none
CCOC(=O)C1=C(C)N(CCCC(=O)O)C(=O)NC1c1ccc(C(F)(F)F)cc1 (stereo unspecified)	none (no result: GRIN3A LBD mod, Rtt109 Vps75, T cell modulator)
CCOc1nc(-c2ccc(OC)cc2)ccc1-c1noc(C)n1	GRIN3A LBD mod 25
O=C(O)c1ccc(S(=O)(=O)N2CCCc3ccccc32)cc1	none
Cc1ccc(NS(=O)(=O)c2ccc(NC(=O)C(C)Sc3ccc(Cl)cc3)cc2)c(C)c1 (stereo unspecified)	GRIN3A LBD mod 13
Cc1cnc(C(=O)OC(C)C(=O)Nc2ccc3c(c2)OCCO3)cn1 (stereo unspecified)	none
COC(=O)c1cc2oc(C)cc2n1CC(=O)N(C)c1ccccc1	GRIN3A LBD mod 11
CCOc1ccc(C(=O)Nc2ccc(NC(=O)c3cccs3)cc2)cc1[N+](=O)[O-]	GRIN3A LBD mod 28
COc1cccc(CNC(=O)C2CCCN(S(=O)(=O)c3c(C)n[nH]c3C)C2)c1 (stereo unspecified)	none
CC(=O)c1cc2c(cc1NC(=O)CN1Cc3ccccc3C1=O)OCO2	GRIN3A LBD mod 12
Cc1ccc(/C(N)=N/OC(=O)c2cccs2)cc1	none
CC(NC(=O)Cn1cccc1)c1ccccc1 (stereo unspecified)	none
O=C1N=c2ccccc2=C1c1sc(=S)n(CC2CCCO2)c1O (stereo unspecified)	GRIN3A LBD mod 15.2
Cn1cccc1C(=O)Nc1ccc(Cl)c(S(=O)(=O)N2CCCCC2)c1	none
COc1ccc(CN(C)C(=O)c2cc(S(=O)(=O)N3CCCCCC3)ccc2OC)cc1OC	Rtt109 Vps75 57.4
Cc1ccc(S(=O)(=O)Nc2ccc3c(c2)C(=O)N([C@H](C)CO)C[C@H](C)[C@@H](CN(C)Cc2ccc(-c4ccccc4)cc2)O3)cc1	GASC-1 inh 56
O=C(CSc1nc2ccccc2n1S(=O)(=O)c1ccccc1)N1CCCCC1	GRIN3A LBD mod 14
COc1ccc2[nH]c(C)c(CCNC(=S)Nc3ccc(F)cc3)c2c1	GRIN3A LBD mod 12
C/C(=N\NC(=O)CSCc1ccccc1Br)c1cccc([N+](=O)[O-])c1	GRIN3A LBD mod 22
COc1cccc(C2c3cc4c(cc3OC(N3CCCC3)C2C)OCO4)c1O (stereo unspecified)	GRIN3A LBD mod 15.4 (no result: GASC-1 inh, T cell modulator)
CC(=O)CS(=O)(=O)c1ccc(Oc2ccc(S(=O)(=O)CC(C)=O)cc2)cc1	none
CCc1nnc(NC(=O)CSc2ccc(-c3nc4ccccc4[nH]3)cn2)s1	GRIN3A LBD mod 19 (no result: Rtt109 Vps75)
CN1CCN(CC(=O)Nc2nc(-c3ccccc3)cs2)CC1	GRIN3A LBD mod 13
Clc1cc(Cl)c(OCCCCn2cncn2)c(Cl)c1	none
COC(=O)C1=C(C(=O)OC)[C@@H]2N(C)c3ccccc3[C@@]23C[C@@H](C(=O)OC)N(C(=O)c2ccc(Br)cc2)C3=N1	none
CNC(=O)c1ccc(NC(=O)CC2SC(N3CCCC3)=NC2=O)cc1 (stereo unspecified)	none
CC1(C)C=Cc2c(c3c(c4c(=O)c(-c5ccc(O)cc5)coc24)OC(C)(C)CC3)O1	none
COc1ccc(NC(=O)COC(=O)c2ccc(-n3cnnn3)cc2)c([N+](=O)[O-])c1	none (no result: GASC-1 inh)
CN(C)S(=O)(=O)c1ccc(NC(=O)/C=C/c2ccccc2Cl)cc1	GRIN3A LBD mod 27
Cc1ccc(NS(=O)(=O)c2ccc(NC(=O)c3cccs3)cc2)c(C)c1	GRIN3A LBD mod 29
CCOc1ccc(OCC)c(NC(=O)c2nnn(CC(=O)Nc3cc(C)cc(C)c3)c2N)c1	GRIN3A LBD mod 16
Cc1ccc(NC(=O)CCNC(=O)c2ccccc2Cl)cc1S(=O)(=O)N1CCOCC1	none (no result: GASC-1 inh)
Nn1cnc2c(c1=O)C1(CCCCC1)Cc1ccccc1-2	none
CC(=O)c1ccc(NC(=S)Nc2ccc3cn[nH]c3c2)cc1	GRIN3A LBD mod 10.2
COc1ccc(-c2c(C#Cc3ccsc3)c3cc(-c4cccc5[nH]ccc45)ccc3n2C)cc1	none
CCCc1cc(C(=O)Cc2ccc(C(=O)OCC)o2)c(O)cc1O	none
O=C(CCN1CCC(c2ccccc2)C1)c1ccccc1 (stereo unspecified)	none
O=c1c([N+](=O)[O-])c(O)c2ccccc2n1Cc1ccccc1	GRIN3A LBD mod 10
COc1cc(C(=O)Nc2ccc(-c3nc4cc(C)ccc4o3)c(O)c2)cc(OC)c1OC	GRIN3A LBD mod 35 (no result: GASC-1 inh)
CCC1(c2ccc(OC)cc2)NC(=O)N(CC(=O)NC2CCCCC2C)C1=O (stereo unspecified)	none
CCCCn1c(=O)[nH]c(=O)c2c1nc(CN(C)Cc1cccc(OC)c1OC)n2CCC	none
CC(C)COc1cccc(C(=O)Nc2ccc(N3CCOCC3)cc2N2CCOCC2)c1	none
CCOC(=O)c1c(C)n(C)c2ccc(O)c(CN3CCN(C)CC3)c12	none (no result: Rtt109 Vps75, GASC-1 inh)
CSCCC(NC=O)C(=O)NC(C)C(=O)O (stereo unspecified)	none (no result: GASC-1 inh, T cell modulator)

Screening results deposited in PubChem BioAssay by several laboratories.
